PDI inh = blocks human protein disulfide isomerase activity; P07237; hit rate 0.052% among 350,000; inhibition, % at 10 µM; PDI insulin aggregation turbidity, A650, 90 min;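 active = mean inhibition across replicates of 30% or more, whatever share of single replicates reach that level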
ERAP1 inh = inhibitors of human ERAP1 aminopeptidase. Q9NZ08. inhibition, % at 10.7 µM. recombinant ERAP1, Leu-AMC fluorescence, 60 min. hit rate 0.15% among 340,000;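 active = mean replicate inhibition of at least 30%, or all replicates individually reaching that 30% level; inactive = mean below 30% and not every replicate reaching it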;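 note: 0% = neutral control wells and 100% = L-leucinethiol positive control wells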
S100A4 inh HTS = S100A4-myosin IIA interaction inhibition; P26447; S100A4/TAMRA-MyoIIA peptide fluorescence polarization; inhibition, % at 10.7 µM; hit rate 0.14% among 360,000;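 active = mean inhibition of at least 70% across replicates, with every replicate also reaching that level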
Target sequence (P26447 whole entry, looked up): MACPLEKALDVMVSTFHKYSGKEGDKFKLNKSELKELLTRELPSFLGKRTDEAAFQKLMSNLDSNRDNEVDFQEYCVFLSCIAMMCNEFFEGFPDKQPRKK
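incubation = readout 5 min after mixing, signal stable up to 60 min | system = S100A4 monomer protein | buffer or medium = HEPES pH 7.2 with CaCl2, KCl, NaCl, DTT, Triton | benchmarks = neutral control DMSO, positive control TFP | also added = fluorescent myosin IIA peptide, 5 nM | compound dosing = one concentration per compound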
ERp5 inh = ERp5 (human) disulfide isomerase inhibition; inhibition, % at 9.99 µM; ERp5 insulin aggregation, absorbance 650 nm, 90 min; Q15084; hit rate 0.05% among 350,000;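 active = mean replicate inhibition above about 25%, with every replicate also reaching it, limit read from the data, passing the limit was not always enough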
FGF22 binding = shifts melting point of recombinant human FGF22; Q9HCT0; recombinant FGF22 thermal shift, SYPRO orange fluorescence; percent of sucrose octasulfate shift, DMSO zero; activity (Tm shift, normalised), % at 9.99 µM; hit rate 1.5% among 340,000;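 active = mean Tm shift, scaled 0 neutral to 100 positive control, at about 1.3% or above, every replicate too, limit read from the data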
Target sequence (Q9HCT0 whole entry, looked up): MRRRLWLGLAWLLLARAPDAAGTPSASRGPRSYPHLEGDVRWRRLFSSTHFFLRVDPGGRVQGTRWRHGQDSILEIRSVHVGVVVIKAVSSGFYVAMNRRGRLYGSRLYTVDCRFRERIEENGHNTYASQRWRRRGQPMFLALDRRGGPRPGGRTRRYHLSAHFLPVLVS
An asterisk follows results filed as active; · = no result shown; + = active, no number; ! = a repeat was not active. This excerpt belongs to a sample that is enriched for hits.

SMILES	PDI inh	ERAP1 inh	S100A4 inh HTS	ERp5 inh	FGF22 binding
C/C(N)=C(/C#N)C(=O)CSc1nnc(Nc2c(C)cccc2C)s1	10	2	-2	7	43*
COc1cc2c3nnc(-c4ccc(F)cc4)c-3cn(Cc3ccc(C)cc3)c2cc1OC	-7	3	+	4	0
CNc1ccccc1NC(=O)CCn1c(=S)oc2ccccc21	4	1	-1	0	0
COc1cccc(C2=NOC(C(=O)Nc3cccnc3Cl)C2)c1 (configuration not stated)	4	-3	-2	3	44*
CSCCC(NC(=O)c1ccc(C(C)(C)C)cc1)C(=O)O (configuration not stated)	-1	1	3	3	44*
COc1ccc(OC)c(C2=NOC(C(=O)Nc3cccnc3)C2)c1 (configuration not stated)	0	·	·	·	·
CCCNC(=O)N1C[C@H](O)COC[C@H]2O[C@@H](CC(=O)NCCCN3CCOCC3)CC[C@@H]21	·	-2	0	2	0
CCCNC(=O)N(C)C[C@H]1Oc2ncc(-c3ccccc3F)cc2C(=O)N([C@H](C)CO)C[C@@H]1C	·	-2	6	2	0
Nc1ccccc1C(=O)Nc1ccc(Cl)cc1Cl	3	-4	-1	2	0
COC(=O)c1cc(NC(=O)c2cccs2)ccc1N1CCOCC1	-6	-1	1	0	43*
C[C@H]1CN([C@@H](C)CO)C(=O)c2cc(N(C)C)ccc2O[C@@H]1CN(C)Cc1ccc(Cl)c(Cl)c1	·	-1	-6	-2	0
CCNC(=O)C[C@@H]1CC[C@@H]2[C@H](COc3ccc(NC(=O)Nc4cccc(Cl)c4)cc3C(=O)N2C)O1	·	1	-9	1	-3
CC(C)(C)c1ccc(C#C[C@@H]2C=C[C@H](O)[C@@H](COC(=O)Nc3ccccc3)O2)cc1	·	-2	-17	0	45*
O=C(NN=c1c(=O)c2ccccc2c1=O)c1ccccc1	1	-8	3	33*	0
Cc1noc(C)c1NC(=O)Nc1ccc2c(c1)CC(=O)N([C@H](C)CO)C[C@H](C)[C@H](CN(C)Cc1ccc3c(c1)OCO3)O2	·	-1	-6	1	0
CCCSc1nnc(CSc2ncccn2)n1C	2	4	-5	0	0
C=CCc1cccc(CNc2c(C)cc(C)cc2C)c1O	1	3	-9	3	44*
O=C(/C=C/c1ccc(O)c([N+](=O)[O-])c1)c1ccc2ccccc2c1	4	0	3	1	0
CCCCC(CC)C(=O)Nc1cccc(SC)c1 (configuration not stated)	1	-2	-1	-5	·
Cc1ccccc1NC(=O)COC(=O)CCc1nc2ccccc2c(=O)[nH]1	-5	·	1	3	0
C[C@@H]1CN([C@@H](C)CO)C(=O)Cc2cc(NC(=O)NC3CCCCC3)ccc2O[C@H]1CN(C)C	·	2	5	0	0
CCOC(=O)CON1C(=O)C(=O)N(OCC(=O)OCC)C2CCCCC21 (configuration not stated)	-5	-2	0	3	0
Cc1ccc(NC(=O)c2c([N+](=O)[O-])cnn2C)cc1C	-3	-3	-3	-4	0
C[C@H](CO)N1C[C@H](C)[C@@H](CN(C)S(=O)(=O)c2cccs2)OCCCC[C@H](C)Oc2ccc(NS(C)(=O)=O)cc2C1=O	·	-6	106*	-20	-1
CN1[C@@H]2c3ccc(C4=CCCC4)c(=O)n3C[C@H]1[C@H](CO)[C@H]2C(=O)NCc1cc(F)cc(F)c1	·	2	-6	4	·
SMILES	PDI inh	ERAP1 inh	S100A4 inh HTS	ERp5 inh	FGF22 binding
O=C(NC1CCCC1)C1C(c2ccc(C(F)(F)F)cc2)=Nc2ccccc2N1C(=O)c1ccco1 (configuration not stated)	·	0	-1	0	0
CCCN(C)C[C@@H]1OCCCC[C@@H](C)Oc2ccc(NC(=O)Nc3ccc(OC)cc3)cc2C(=O)N([C@H](C)CO)C[C@@H]1C	·	2	10	-4	0
Cc1cc(C)n(-c2ccc(C(=O)Nc3ccccn3)cc2)n1	-5	·	·	·	·
C[C@H](CO)N1C[C@H](C)[C@H](CN(C)C(=O)NC2CCCCC2)Oc2ccc(NC(=O)CCN3CCOCC3)cc2C1=O	·	1	-4	2	0
CC(NC(=O)c1ccccc1)C(=O)N/N=C/c1ccc(O)cc1 (configuration not stated)	-2	-3	2	-1	0
CCOc1ncccc1C(=O)Nc1nnc(C2CC2)s1	3	-2	-8	1	44*
COc1ccc(C(=O)CN2C(=O)NC3(CCCc4ccccc43)C2=O)c(OC)c1 (configuration not stated)	3	2	-4	7	0
CCCNC(=O)c1onc(CSc2ccc(F)c(F)c2)c1C(=O)NCCC	·	4	-1	-1	36*
c1ccc(CCNc2ccc3nncn3n2)cc1	-15	0	0	0	0
O=C1NC(Cc2ccc(O)cc2)c2nc3ccccc3c(=O)n2-c2ncccc21 (configuration not stated)	43*	1	0	1	0
COc1ccc(CC(=O)NC(C)c2nnc(SCC(=O)Nc3ccccc3)n2C)cc1 (configuration not stated)	1	-3	3	6	0
O=C(Cc1ccccc1[N+](=O)[O-])NC1CC2CCC1C2 (configuration not stated)	7	-2	-1	1	0
Cc1ccc(-c2nnc(NC3CCCC3)s2)cc1	5	1	1	-4	0
N/C(Cc1nc(-c2ccc(Br)cc2)cs1)=N\O	2	1	-4	0	43*
Cc1ccc(NC(=O)c2ccccc2Cl)cc1-n1cnnn1	4	-2	-2	-3	44*
CCc1nnc(NC(=O)CN2C(=O)NC3(CCCC3)C2=O)s1	-1	39*	2	-2	0
COc1ccc(-c2cc3nc(CCl)[nH]c(=O)c3s2)cc1	39*	0	-3	0	0
Cc1cccc(NC(=O)COC(=O)c2ccccc2SCC(=O)N2CCCC2)c1	-4	-8	-6	4	28*
Cc1sc(NC(=O)c2ccco2)c(CN2CCN(c3ccc(F)cc3)CC2)c1C	-14	0	-9	-3	·

High-throughput results: PubChem BioAssay, Broad Institute
